Broadly, the IC50 is the midpoint of a concentration-inhibition curve.

Our source for the IC50 values is ChEMBL document CHEMBL1149909, “Aurocitrin and related polyketide metabolites from the wood-decay fungus Hypocrea sp. BCC 14122” (J Nat Prod, 2008).

Each structure is given as a SMILES string.

One assay deals with Plasmodium falciparum. Put plainly: Antimalarial activity against multidrug-resistant Plasmodium falciparum K1 by microculture radioisotope technique. The format is functional, organism-based.
For a further assay, the system named is Vero. Description: Cytotoxicity against african green monkey Vero cells by colorimetric method. It counts as cell-based. Particulars: Chlorocebus sabaeus. A digest of the protocol:
(§1)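 Colorimetric cytotoxicity read-out on four cell lines: KB (oral human epidermoid carcinoma), BC (human breast cancer), NCI-H187 (human small cell lung cancer) and Vero (African green monkey kidney […]). A reference compound was run alongside.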

In a further assay the test system is NCI-H187. Description: Cytotoxicity against human NCI-H187 cells by colorimetric method. The format is functional, cell-based. In outline: as §1
The test system of another assay is KB. Put plainly: Cytotoxicity against human KB cells by colorimetric method. The format is functional, cell-based. A digest of the protocol:
as §1

The nature of assay [1]: Cytotoxicity against human BC cells by colorimetric method. The format is functional, cell-based. In outline: as §1

As for `C[C@H]1[C@@H](O)O[C@@H]2O[C@@]3(C)CC[C@H]4[C@H](C)CC[C@@H]1[C@@]24OO3` [ARTENIMOL], the IC50 with Plasmodium falciparum worked out at 4.5 nM.
Turning to `Cc1c2ccncc2c(C)c2c1[nH]c1ccccc12` [ELLIPTECINE], the IC50 was found to be 2100 nM in the assay with Vero, 2000 nM in the assay on NCI-H187, 2200 nM with KB and 1200 nM in assay [1].
